This is an account of results in PubChem BioAssay.

Unmarked numbers belong to inactive results. Inconclusive results are not listed. Activity calls are given as the source filed them.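 How the source made its calls, unless noted: active means viability increase at or above a cutoff of the median across tested compounds plus 3 SD (cut at about 8.5% in these data, passing the limit was not always enough); inconclusive means some gains above the cutoff, reason not given; inactive means the rest.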

The viability is a read-out of living cells in per cent, often relative to untreated cells. The term inhibition denotes the drop in the measured response relative to a control, in per cent.

A short description of assay [1]: OD615 S. cerevisiae growth inhibition, permissive medium, pilot counter-assay, permissive growth control for S. cerevisiae lifespan shortening project (AID 705;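 active means growth inhibition above 25% in both replicates, a cutoff set 3 SD above the mean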). Conditions: OD615, 24 h, at 10 µM, stronger effect = higher value. In short, it runs like this:
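System: Engineered DeaD yeast | Buffer or medium: SC raffinose/galactose permissive medium | Incubation: Cells pre-grown 4 h, then 24 h compound exposure, 30 °C humidified | Measured by: Absorbance (optical density) at 615 nm | Read-out: Reduction in yeast growth (OD615)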

A short description of assay [2]: Restrictive medium S. cerevisiae growth inhibition, OD615, pilot screen of yeast lifespan reduction project, restrictive growth control (AID 706;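 active means growth inhibition above a set limit, 3 SD over mean compound inhibition, in both replicates, cut at about 43% in these data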;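 further: modified DeaD lifespan yeast strain shifted to restrictive glucose medium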). To be noted: OD615, 48 h, at 10 µM, stronger effect = higher value. Put shortly: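 Material: modified S. cerevisiae; Medium: glucose-based CSMM-D restrictive medium; Compound dosing: one concentration, 10 µM final, 0.25% DMSO; Incubation: 48 h compound exposure at 30 °C; Measured by: OD615.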

Assay [3] is described as follows: viability gain of MRP-1-high H69AR cells under doxorubicin, pilot screen, MRP-1 activator project, CellTiter-Glo, duplicate (AID 807).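 Further: compound pretreatment 18-22 h then 72 h combined with doxorubicin; 0% = doxorubicin alone and 100% = vehicle without doxorubicin.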 Conditions: H69AR viability with doxorubicin, CellTiter-Glo luminescence; at 10 µM; stronger effect = higher value. (In ATP-based viability assays light output follows the ATP content of the culture.)
Assay [4] in a line: growth suppression of beta-catenin knockout HCT116, pilot screen, human colon tumor cells (AID 823;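 active means cell viability at or below a set limit in both duplicate runs, the limit being the all-compound median minus 4 SD, cut at about 23% in these data, passing the limit was not always enough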;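 further: 0% = wells killed by 20 µM Hyamine and 100% = untreated DMSO cell wells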). To be noted: CellTiter-Glo, 60 h, at 10 µM, stronger effect = lower value.
Assay [5] in a line: growth suppression of PTEN-deleted HCT116, pilot screen, cell-based, HCT116 clonal line, CellTiter-Glo (AID 824;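 active means viability at or below 27.92% in each of two runs, the all-compound median minus 4 SD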;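 further: 0% = 20 µM Hyamine control and 100% = vehicle cell control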). Conditions: 60 h, at 10 µM, stronger effect = lower value.
A short description of assay [6]: inhibitors of the yeast RAM network, pilot screen, dse1pr::URA3 reporter, 5-FOA selection (AID 869;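 active means inhibition over a set limit, the all-compound mean plus 3 SD, in both replicate runs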;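 further: 0% = DMSO wells with no growth and 100% = 10 µM 1-NA-PP1 with full growth; RAM network block rescues cells from 5-FOA so hits raise OD615 growth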). Conditions: S. cerevisiae dse1pr::URA3 5-FOA growth, OD615, 2 d; at 10 µM; stronger effect = higher value; strain carries analog-sensitive mutant Cbk1 kinase.
A short description of assay [7]: RAM signaling pathway blockade in yeast – S. cerevisiae, Pdr1DBD-CYC8 efflux-inhibited sensitized strain, primary screen (AID 1298;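 active means RAM network inhibition above 8.4% in each of two replicates, 3 SD over the compound average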;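 further: 0% = DMSO untreated cells without growth and 100% = 10 µM 1-NA-PP1 full growth; higher means more yeast growth rescued from 5-FOA killing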). Conditions: S. cerevisiae cbk1-as DSE1-URA3 strain, 5-FOA growth OD615, 2 d; at 50 µM; stronger effect = higher value.

Take `Nc1c(S(=O)(=O)c2ccccc2)c2nc3ccccc3nc2n1Cc1ccco1`: the figures for the growth inhibition in assay [1] and in assay [2] were -25.5% and -16.2%, respectively. The viability increase in assay [3] was -3.97%. The viability in assay [4] was 78.8%; in assay [5], 73.8%. Moreover, the inhibition in assay [6] is 2.83%. Also, the RAM network inhibition in assay [7] is 7.51%.
Regarding `COc1ccccc1CCNC(=O)c1cnn2c(C(F)F)cc(C)nc12`, the growth inhibition in assay [1] is -0.75%; in assay [2], 11.3%. For the same compound, the viability increase in assay [3] is -0.37%. The viability in assay [4] is 103%; in assay [5] it was 97.7%. In assay [6], the inhibition is -0.1%. For the same compound, in assay [7], the RAM network inhibition is 4.32%.
For the compound `O=C(Nc1ccccc1C1CC1)c1cccs1`, the values for the growth inhibition in assay [1] and in assay [2] were -10.4% and -19.7%, respectively. The viability increase in assay [3] was 1.09%. The results for the viability in assay [4] and in assay [5] were 95% and 96.9%, respectively. Further, the inhibition in assay [6] was 1.16%. For the same compound, the RAM network inhibition in assay [7] is 0.36%.
For the compound `O=C(O)CCCC(=O)Nc1ccc(Cl)c(Cl)c1`, the growth inhibition was 4.12% in assay [1] and -2% in assay [2]. In addition, the viability increase in assay [3] is -0.13%. In addition, the values for the viability in assay [4] and in assay [5] were 95.4% and 98.1%, respectively. Also, in assay [6], the inhibition is 0.165%. In addition, in assay [7], the RAM network inhibition was 1.64%.
As for `CN(C)/C=N/c1c(C#N)cnn1-c1ccccc1`, the growth inhibition in assay [1] is -5.88%; in assay [2], -14.5%. For the same compound, the viability increase in assay [3] is -1.11%. Besides, the viability in assay [4] was 103%; in assay [5], 96.6%. In assay [6], the inhibition was 1.95%. Besides, the RAM network inhibition in assay [7] was 4.32%.
As for `CC(Cc1ccccc1)N/C=C1/CC(=O)NC1=O` (stereo unspecified), the growth inhibition in assay [1] is -8.61%; in assay [2], 0.51%. Also, the viability increase in assay [3] was -1.53%. Further, the viability in assay [4] and in assay [5] was 97% throughout. For the same compound, the inhibition in assay [6] was 1.42%. In addition, the RAM network inhibition in assay [7] was 2.56%.
As for `O=C(OC1CCCCC1)c1ccc(NC(=O)c2ccco2)cc1`, the growth inhibition in assay [1] was -1.26%; in assay [2], -7.55%. Moreover, the viability increase in assay [3] is -2.73%. Further, the viability was 70.1% in assay [4] and 77.5% in assay [5]. In assay [6], the inhibition was 0.87%. Besides, in assay [7], the RAM network inhibition is 2.81%.
As for `Cn1c(C(=O)NCc2cccs2)cc2c(=O)n(C)c3ccccc3c21`, the figures for the growth inhibition in assay [1] and in assay [2] were -0.025% and -1.79%, respectively. Also, in assay [3], the viability increase is -3.65%. Further, the values for the viability in assay [4] and in assay [5] were 98.9% and 98.1%, respectively. The inhibition in assay [6] was 2.62%. The RAM network inhibition in assay [7] was 1.75%.
Consider `CC(=O)Nc1sc(C)c(C)c1CN1CCN(S(=O)(=O)c2ccccc2)CC1`, for which the growth inhibition in assay [1] is -1.31%; in assay [2], -23.5%. Moreover, the viability increase in assay [3] was -2.28%. Also, the values for the viability in assay [4] and in assay [5] were 88.5% and 85%, respectively. Moreover, in assay [6], the inhibition was -0.365%. Moreover, the RAM network inhibition in assay [7] is 1.74%.
Consider `NC(=O)C1(S(=O)(=O)c2ccccc2)CCCCC1`, for which the growth inhibition was -0.22% in assay [1] and -4.29% in assay [2]. In assay [3], the viability increase is -1.06%. In addition, the viability in assay [4] is 97.8%; in assay [5] it was 96.7%. Also, in assay [6], the inhibition is 1.43%. For the same compound, the RAM network inhibition in assay [7] is 4.97%.
Consider `O=C(O)CCn1c(=O)[nH]c2ccccc2c1=O`, for which the growth inhibition in assay [1] was -6.32%; in assay [2], -15.1%. The viability increase in assay [3] is 0.62%. Besides, the viability in assay [4] is 109%; in assay [5], 105%. The inhibition in assay [6] is 1.34%. In addition, the RAM network inhibition in assay [7] is 0.63%.
As to `CC1=C(C(=O)OCc2ccc3c(c2)OCO3)C(c2ccc(Cl)cc2)NC(=O)N1` (stereo unspecified), the results for the growth inhibition in assay [1] and in assay [2] were -4.12% and -5.46%, respectively. Further, the viability increase in assay [3] is -4.91%. Besides, the viability in assay [4] was 19.4% (active); in assay [5], 22.3% (active). Besides, in assay [6], the inhibition was 1.32%. Besides, the RAM network inhibition in assay [7] was 4.12%.
`Cn1nc(CC(=O)NC2CCCCCC2)c2ccccc2c1=O`: the results for the growth inhibition in assay [1] and in assay [2] were 3.21% and 6.03%, respectively. The viability increase in assay [3] is -2.58%. Further, the viability in assay [4] was 62.4%; in assay [5], 76.4%. For the same compound, in assay [6], the inhibition was 0.825%. In addition, the RAM network inhibition in assay [7] was 1.38%.
As to `COc1ccccc1N1CCN(C(=O)c2cc3cc(Br)ccc3oc2=O)CC1`, the growth inhibition was 2.45% in assay [1] and -11.9% in assay [2]. For the same compound, the viability increase in assay [3] was -0.94%. Besides, the viability in assay [4] is 110%; in assay [5], 94.1%. In addition, the inhibition in assay [6] was 2.47%. In addition, the RAM network inhibition in assay [7] was 1.96%.
`FC(F)(F)c1nnc2ccc(-n3ccnc3)nn12`: the growth inhibition is -9.92% in assay [1] and -28.6% in assay [2]. Also, the viability increase in assay [3] is -1.45%. Moreover, the viability in assay [4] was 103%; in assay [5], 88.4%. For the same compound, the inhibition in assay [6] is 0.61%. For the same compound, in assay [7], the RAM network inhibition is 3.79%.
Take `Cc1ccccc1-c1noc(-c2cccs2)n1`: the growth inhibition was 8.34% in assay [1] and 6.79% in assay [2]. Besides, the viability increase in assay [3] was -4.68%. Also, the viability in assay [4] is 94%; in assay [5], 90.4%. Moreover, in assay [6], the inhibition was 2.11%. Besides, in assay [7], the RAM network inhibition is 6%.
As for `O=c1c2cnn(-c3ccccc3)c2ncn1Cc1ccccc1F`, the growth inhibition in assay [1] is -1.06%; in assay [2], 9.05%. In assay [3], the viability increase is -0.65%. For the same compound, the figures for the viability in assay [4] and in assay [5] were 93% and 88.6%, respectively. The inhibition in assay [6] was -0.06%. Moreover, in assay [7], the RAM network inhibition is 4.95%.
As to `COc1ccc(OC)c(S(=O)(=O)Nc2ccc(OCC(=O)O)cc2)c1`, the growth inhibition in assay [1] is -9.87%; in assay [2], -4.85%. In assay [3], the viability increase was -0.45%. The viability is 98.3% in assay [4] and 91.1% in assay [5]. Moreover, in assay [6], the inhibition was 0.98%. For the same compound, the RAM network inhibition in assay [7] is 2.71%.
